The text below walks through data of BindingDB's records for doi:10.1016/j.bmc.2010.03.038 (Northwestern University, 2010).

In assay [1] the target is Voltage-dependent L-type calcium channel subunit alpha-1C (Oryctolagus cuniculus, UniProt P15381). Description: Antagonist activity at rabbit Cav1.2 expressed in HEK293 cells assessed as inhibition of voltage pulse-induced calcium current by FLIPR calcium 4 assay. The method in brief:
(§1)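 HEK293 lines stably expressing Cavβ3 and Cavα2δ-1 plus Cav1.2 α1C (rabbit) or Cav1.3 α1D (rat) were selected with zeocin/hygromycin. Calcium signals were read by FLIPR with Calcium 4 dye. IC50 came from 11-point dose-response curves. Signal percentage error (SD/mean) was 6.4% for Cav1.2 and 4.1% for Cav1.3 cells.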

Assay [2] deals with Voltage-dependent L-type calcium channel subunit alpha-1D (Rattus norvegicus, UniProt P27732). Description: Antagonist activity at rat Cav1.3 expressed in HEK293 cells assessed as inhibition of voltage pulse-induced calcium current by FLIPR calcium 4 assay. The method in brief: as §1
Voltage-dependent L-type calcium channel subunit alpha-1D, sequence (P27732 whole entry): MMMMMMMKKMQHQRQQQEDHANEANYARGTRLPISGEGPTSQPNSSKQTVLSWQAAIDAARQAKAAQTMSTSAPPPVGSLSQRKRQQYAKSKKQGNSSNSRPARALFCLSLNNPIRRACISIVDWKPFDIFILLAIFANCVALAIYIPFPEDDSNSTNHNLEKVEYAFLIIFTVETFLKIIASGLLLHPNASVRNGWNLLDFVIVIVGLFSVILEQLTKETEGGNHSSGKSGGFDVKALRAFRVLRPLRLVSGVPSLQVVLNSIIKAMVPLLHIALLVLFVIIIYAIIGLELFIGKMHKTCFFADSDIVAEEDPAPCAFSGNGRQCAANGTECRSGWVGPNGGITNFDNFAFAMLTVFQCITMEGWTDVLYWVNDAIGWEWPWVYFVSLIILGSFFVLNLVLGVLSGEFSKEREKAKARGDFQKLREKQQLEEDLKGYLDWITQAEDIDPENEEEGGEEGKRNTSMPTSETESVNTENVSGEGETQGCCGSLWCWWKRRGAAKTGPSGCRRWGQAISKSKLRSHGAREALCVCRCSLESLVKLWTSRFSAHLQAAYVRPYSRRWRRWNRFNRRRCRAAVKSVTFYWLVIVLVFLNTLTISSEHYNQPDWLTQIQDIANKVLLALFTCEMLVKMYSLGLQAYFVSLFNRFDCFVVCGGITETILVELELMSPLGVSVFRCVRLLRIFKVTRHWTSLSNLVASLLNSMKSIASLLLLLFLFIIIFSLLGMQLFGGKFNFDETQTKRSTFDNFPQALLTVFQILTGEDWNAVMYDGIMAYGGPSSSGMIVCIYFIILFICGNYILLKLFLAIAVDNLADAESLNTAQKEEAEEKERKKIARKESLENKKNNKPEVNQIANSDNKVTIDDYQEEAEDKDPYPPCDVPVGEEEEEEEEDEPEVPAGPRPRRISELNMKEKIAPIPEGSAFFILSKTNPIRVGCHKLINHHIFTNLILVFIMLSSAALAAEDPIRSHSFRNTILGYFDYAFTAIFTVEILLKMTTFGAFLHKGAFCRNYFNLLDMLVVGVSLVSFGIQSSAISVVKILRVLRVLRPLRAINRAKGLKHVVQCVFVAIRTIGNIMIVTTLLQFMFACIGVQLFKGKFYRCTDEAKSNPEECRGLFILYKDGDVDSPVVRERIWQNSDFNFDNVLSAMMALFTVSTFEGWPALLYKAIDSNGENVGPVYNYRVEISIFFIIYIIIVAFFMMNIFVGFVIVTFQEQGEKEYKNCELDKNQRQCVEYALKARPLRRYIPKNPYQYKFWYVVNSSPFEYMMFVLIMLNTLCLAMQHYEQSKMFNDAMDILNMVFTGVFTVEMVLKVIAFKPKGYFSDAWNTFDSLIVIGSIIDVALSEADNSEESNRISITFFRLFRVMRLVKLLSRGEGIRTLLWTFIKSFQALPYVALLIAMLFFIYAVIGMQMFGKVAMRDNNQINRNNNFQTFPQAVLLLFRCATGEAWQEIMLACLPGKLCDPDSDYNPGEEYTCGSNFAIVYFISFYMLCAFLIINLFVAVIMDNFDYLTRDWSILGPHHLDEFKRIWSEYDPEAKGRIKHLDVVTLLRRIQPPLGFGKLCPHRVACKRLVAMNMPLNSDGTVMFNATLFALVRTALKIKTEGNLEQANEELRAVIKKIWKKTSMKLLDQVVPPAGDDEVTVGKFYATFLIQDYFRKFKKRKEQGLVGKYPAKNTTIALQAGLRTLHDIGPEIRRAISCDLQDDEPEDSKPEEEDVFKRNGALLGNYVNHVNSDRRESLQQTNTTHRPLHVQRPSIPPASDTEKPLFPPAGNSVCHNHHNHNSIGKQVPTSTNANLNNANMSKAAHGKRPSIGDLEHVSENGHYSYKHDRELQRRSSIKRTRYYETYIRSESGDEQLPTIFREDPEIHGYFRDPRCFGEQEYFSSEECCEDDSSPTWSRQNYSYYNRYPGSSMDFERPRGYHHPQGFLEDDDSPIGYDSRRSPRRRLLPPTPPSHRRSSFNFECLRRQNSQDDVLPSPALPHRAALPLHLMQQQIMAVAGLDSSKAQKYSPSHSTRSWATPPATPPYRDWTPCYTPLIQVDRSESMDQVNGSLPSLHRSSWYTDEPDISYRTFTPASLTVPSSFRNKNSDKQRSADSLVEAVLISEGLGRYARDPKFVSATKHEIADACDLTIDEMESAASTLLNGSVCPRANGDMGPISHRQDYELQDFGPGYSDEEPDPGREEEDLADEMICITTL

Voltage-dependent L-type calcium channel subunit alpha-1C, sequence (P15381 whole entry): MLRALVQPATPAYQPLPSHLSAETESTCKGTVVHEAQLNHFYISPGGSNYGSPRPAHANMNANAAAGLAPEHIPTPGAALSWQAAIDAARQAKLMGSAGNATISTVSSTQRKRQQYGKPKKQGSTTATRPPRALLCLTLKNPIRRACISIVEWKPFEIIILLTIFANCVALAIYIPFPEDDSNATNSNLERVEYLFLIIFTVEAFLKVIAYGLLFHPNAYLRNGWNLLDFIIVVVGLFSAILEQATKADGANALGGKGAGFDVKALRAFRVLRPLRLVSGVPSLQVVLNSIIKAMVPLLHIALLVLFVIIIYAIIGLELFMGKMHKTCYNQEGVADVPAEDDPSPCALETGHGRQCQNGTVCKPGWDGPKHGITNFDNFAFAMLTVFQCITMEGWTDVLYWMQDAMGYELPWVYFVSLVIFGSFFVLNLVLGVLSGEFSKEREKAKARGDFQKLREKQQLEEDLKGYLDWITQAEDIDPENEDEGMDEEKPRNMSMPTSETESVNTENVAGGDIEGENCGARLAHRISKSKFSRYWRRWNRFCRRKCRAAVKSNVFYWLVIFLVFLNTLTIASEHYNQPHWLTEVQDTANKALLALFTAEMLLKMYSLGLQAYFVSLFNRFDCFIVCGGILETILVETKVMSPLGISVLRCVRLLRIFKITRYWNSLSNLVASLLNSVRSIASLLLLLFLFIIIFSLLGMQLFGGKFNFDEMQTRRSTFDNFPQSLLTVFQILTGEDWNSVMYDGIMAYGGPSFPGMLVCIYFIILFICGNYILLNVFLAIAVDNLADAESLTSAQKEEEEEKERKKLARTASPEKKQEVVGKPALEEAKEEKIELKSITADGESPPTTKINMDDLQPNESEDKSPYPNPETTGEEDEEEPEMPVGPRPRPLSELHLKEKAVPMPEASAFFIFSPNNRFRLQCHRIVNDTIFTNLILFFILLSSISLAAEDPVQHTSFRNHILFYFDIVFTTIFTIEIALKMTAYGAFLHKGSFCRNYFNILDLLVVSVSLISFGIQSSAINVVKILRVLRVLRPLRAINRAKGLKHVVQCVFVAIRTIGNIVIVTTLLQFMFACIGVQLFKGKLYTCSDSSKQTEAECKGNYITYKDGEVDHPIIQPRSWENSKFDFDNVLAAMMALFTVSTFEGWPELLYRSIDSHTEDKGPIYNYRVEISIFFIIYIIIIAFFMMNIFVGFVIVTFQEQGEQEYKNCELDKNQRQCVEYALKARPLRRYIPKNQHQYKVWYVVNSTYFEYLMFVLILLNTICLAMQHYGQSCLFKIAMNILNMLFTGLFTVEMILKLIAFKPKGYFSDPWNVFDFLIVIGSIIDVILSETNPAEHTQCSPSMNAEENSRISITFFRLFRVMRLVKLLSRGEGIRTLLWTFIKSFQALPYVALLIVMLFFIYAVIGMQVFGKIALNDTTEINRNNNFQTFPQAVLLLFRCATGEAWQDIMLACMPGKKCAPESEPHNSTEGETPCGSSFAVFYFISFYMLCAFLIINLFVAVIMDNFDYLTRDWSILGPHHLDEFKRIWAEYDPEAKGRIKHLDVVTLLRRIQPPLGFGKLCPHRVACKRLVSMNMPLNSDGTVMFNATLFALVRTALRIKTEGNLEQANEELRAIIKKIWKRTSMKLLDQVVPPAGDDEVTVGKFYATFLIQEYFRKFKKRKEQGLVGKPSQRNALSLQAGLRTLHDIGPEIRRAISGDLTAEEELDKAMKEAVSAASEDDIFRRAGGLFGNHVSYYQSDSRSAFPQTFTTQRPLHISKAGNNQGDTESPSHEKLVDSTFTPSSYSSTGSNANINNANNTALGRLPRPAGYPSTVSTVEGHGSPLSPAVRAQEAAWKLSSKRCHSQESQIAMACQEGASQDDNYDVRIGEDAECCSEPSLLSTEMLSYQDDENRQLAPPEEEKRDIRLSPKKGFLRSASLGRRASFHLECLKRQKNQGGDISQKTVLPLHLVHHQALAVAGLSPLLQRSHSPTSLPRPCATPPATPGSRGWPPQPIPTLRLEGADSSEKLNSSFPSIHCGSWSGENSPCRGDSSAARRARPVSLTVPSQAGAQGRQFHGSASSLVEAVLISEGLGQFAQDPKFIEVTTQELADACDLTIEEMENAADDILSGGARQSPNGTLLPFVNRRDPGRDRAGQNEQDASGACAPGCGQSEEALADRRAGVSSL

On to `COC(=O)C1C(C)=NC(C)=C(C(=O)OC2C=CCCC2)C1c1cccc([N+](=O)[O-])c1` (stereo not drawn) [3-cyclohex-2-enyl 5-methyl 2,6-dimethyl-4-(3-nitrophenyl)-1,4-dihydropyridine-3,5-dicarboxylate], for which the IC50 in assay [1] and in assay [2] was 10 nM throughout.
Consider `C=CCOC(=O)C1=C(C)N=C(C)C(C(=O)OCC)C1c1cccc([N+](=O)[O-])c1` (stereo not drawn) [3-allyl 5-ethyl 2,6-dimethyl-4-(3-nitrophenyl)-1,4-dihydropyridine-3,5-dicarboxylate], for which the IC50 (commonly the concentration that inhibits the measured activity by half) is 25 nM in assay [1] and 15 nM in assay [2].
In the same order, the values of `C=C(C)C(=O)OCCOC(=O)C1=C(C)N=C(C)C(C(=O)OCC)C1c1cccc([N+](=O)[O-])c1` (stereo not drawn) [3-ethyl 5-(2-(methacryloyloxy)ethyl)2,6-dimethyl-4-(3-nitrophenyl)-1,4-dihydropyridine-3,5-dicarboxylate] are 10 nM and 10 nM.
In the same order, the values of `COC(=O)C1C(C)=NC(C)=C(C(=O)OCc2ccccc2)C1c1cccc([N+](=O)[O-])c1` (stereo not drawn) [3-benzyl 5-methyl 2,6-dimethyl-4-(3-nitrophenyl)-1,4-dihydropyridine-3,5-dicarboxylate] are 25 nM and 15 nM.
